A selection: hits, their analogues and other compounds. The true share with any hit is near 4.3%.
UBC13 inh = blocks human UBC13 polyubiquitin chain formation; P61088; TR-FRET; inhibition, % at 20 µM; hit rate 0.47% among 330,000; in the data active = inhibition above about 45%, passing the limit was not always enough
Target sequence (P61088 whole entry, looked up): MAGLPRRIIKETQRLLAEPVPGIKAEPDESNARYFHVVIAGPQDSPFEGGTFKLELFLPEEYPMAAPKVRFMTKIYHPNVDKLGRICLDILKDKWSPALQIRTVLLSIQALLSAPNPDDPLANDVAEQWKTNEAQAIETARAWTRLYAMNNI
UBC9 SUMO inh = SUMOylation inhibition. HTRF SUMOylation assay, SAE1/SAE2 + UBC9, in vitro. inhibition, % at 35 µM. hit rate 0.36% among 290,000. AID 2006; in the data active = inhibition above about 50%, passing the limit was not always enough
PREPL inhibitor = inhibits the human prolyl oligopeptidase-like enzyme; Q4J6C6; recombinant PREPL, fluorescence polarization activity-based probe; inhibition, % at 5.96 µM; hit rate 0.68% among 320,000; in the data active = inhibition above about 43%;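 note: 0% = enzyme with DMSO and 100% = wells lacking enzyme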
Rin1 Abl inh = blocks binding of human Rin1 to Abl; P00519+Q13671; TR-FRET Rin1/Abl binding, biochemical; inhibition, % at 7.35 µM; hit rate 0.4% among 360,000; in the data active = inhibition above about 5%, passing the limit was not always enough
RBBP9 inhibitor = blocks human serine hydrolase RBBP9. O75884. recombinant RBBP9, FP-Rh probe fluorescence polarization. inhibition, % at 7.94 µM. hit rate 0.2% among 220,000. AID 1515;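 active = inhibition above the campaign mean of all tested compounds plus 3 SD, cut at about 14% in these data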;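 note: plate controls were DMSO wells with RBBP9 for no effect and wells lacking RBBP9 protein for full effect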
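Measured by: FP readout at 525/598 nm; material: recombinant human RBBP9; also added: Serine-hydrolase probe FP-Rh, 375 nM pre-mixing; medium: Tris buffer pH 8.0, NaCl, Pluronic; replication: one well per compound; doses: one concentration, 7.94 µM nominal, 0.794% DMSO; timing: preincubation 30 min plus labeling 45 min at 25 °C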
ALR H2O2 inh = blocks human ALR sulfhydryl oxidase activity | inhibition, % (no concentration beside the values) | purified ALR, DTT oxidation, H2O2 HRP-luminol luminescence | hit rate 3.8% among 290,000 | P55789;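 active = mean replicate inhibition above about 79%, with every replicate also reaching it, limit read from the data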
Target sequence (P55789 whole entry, looked up): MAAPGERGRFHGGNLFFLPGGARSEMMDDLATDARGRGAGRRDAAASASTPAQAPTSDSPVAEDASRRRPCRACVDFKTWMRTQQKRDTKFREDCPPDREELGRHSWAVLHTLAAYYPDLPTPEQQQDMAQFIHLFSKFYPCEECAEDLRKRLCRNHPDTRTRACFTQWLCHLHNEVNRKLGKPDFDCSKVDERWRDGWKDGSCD
Rin1-Abl confirm = Rin1-Abl interaction inhibition confirmation; TR-FRET Rin1-Abl binding, purified proteins; inhibition, % at 7.35 µM; AID 602124; hit rate 49% among 1,300; shares compounds with Rin1 Abl inh
GFP quench = GFP fluorescence interference artifact | shares compounds with Rin1 Abl inh | inhibitors/quenchers counterscreen | inhibition, % at 6.75 µM | hit rate 8.5% among 1,300 | AID 602125;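 note: ABL1-eGFP fusion protein alone without its partner RIN1-SBP; 0% = protein with vehicle and 100% = wells lacking protein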
GFP quench dose = quenches GFP in dose response, Rin1-Abl counter-screen; GFP fluorescence interference/quenching counterscreen; 230 tested, under 10 active; IC50, µM; shares compounds with Rin1 Abl inh; call rule not given here;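 note: ABL1-eGFP fusion protein alone without its RIN1 binding partner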
* = called active by the depositor; · = not tested or not shown. Cut-off read from the data, not from the text of the source, unless noted: active = inhibition above about 6.5%; inactive = the rest.

SMILES | UBC13 inh | UBC9 SUMO inh | PREPL inhibitor | Rin1 Abl inh | RBBP9 inhibitor | ALR H2O2 inh | Rin1-Abl confirm | GFP quench | others
COC(=O)N=Nc1c(O)[nH]c2ccc(Br)cc12 | -10 | -14 | 2 | -6 | 2 | 3 | · | ·
CCOc1ccc(CN(C)C(=O)c2ccc(NC(=O)CC3SC(N4CCCC4)=NC3=O)cc2)cc1 (centres undefined) | -7 | 20 | 2 | 10* | · | 0 | 5 | -2
COc1ccc(C)cc1NC(=O)CN(C)C1CCCCC1 | 2 | 7 | 3 | 15* | · | 4 | -1 | -1
CCN(C(=O)CSc1nc2ccccc2c(=O)n1CCOC)C1CCS(=O)(=O)C1 (centres undefined) | -12 | 1 | 2 | 1 | -8 | -8 | · | ·
CCCCCCSc1ccc([C@@H]2[C@H]3C(=O)N(C)C(=O)[C@H]3[C@]3(C(=O)OC)CCCCN23)cc1 | -25 | · | 4 | 10* | · | 2 | -2 | -1
CC(C)c1ccc(N(C(=O)CNC(=O)c2ccco2)C(C(=O)NC2CCCC2)c2cccnc2)cc1 (centres undefined) | -1 | 2 | 0 | 3 | · | -1 | · | ·
O=C1CN(C(=O)COC(=O)CCS(=O)(=O)c2ccccc2Cl)c2ccccc2N1 | 0 | · | 2 | -1 | · | 1 | · | ·
Cc1ccc(F)c(CNC(=O)C2CCC(=O)N(CCCN3CCCC3=O)C2)c1F (centres undefined) | 11 | 7 | 6 | 1 | · | -3 | · | ·
CCC(CC)CN1CCC(CN2C(=O)C(=O)NC[C@@H]2CC(C)C)CC1 | · | · | · | 19* | · | · | 14* | -2
Nc1nccnc1C(=O)OCC(=O)NNC(=O)c1ccccc1 | 14 | 6 | 8 | 8.2* | · | 6 | 0 | 2
CN(C)CCNC(=O)C(=O)c1c(-c2ccccc2)cc2ccccn12 | -1 | 0 | -27 | -5 | -5 | -7 | · | ·
CC(C)c1cc(C(=O)O)c2cnn(C(C)C)c2n1 | 2 | 8 | 7 | -2 | 3 | -2 | · | ·
Cc1ccc(CN2CCSc3ccc(C(=O)NCc4ccco4)cc32)cc1 | 18 | 7 | 18 | -1 | -3 | 47 | · | ·
Cc1c(NC(=O)c2ccc(Cl)s2)c(=O)n(-c2ccccc2)n1C | -9 | 11 | 16 | 6.2* | 5 | -4 | -2 | 1
CC1OC(Oc2c(-c3cc(O)c(O)c(O)c3)oc3cc(O)cc(O)c3c2=O)C(O)C(O)C1O (centres undefined) | 8 | 7 | · | 42* | -33 | · | 45* | 15*
CCOc1ccc2c(c1)c1nnc(SCC(=O)NC3CC3)nc1n2C | -21 | 15 | -2 | -2 | · | -1 | · | ·
CCOc1ccccc1N(C(=O)c1snc(C(N)=O)c1N)C(C(=O)NCC1CCCO1)c1ccc2ncccc2c1 (centres undefined) | 3 | 12 | -11 | 21* | · | · | 29* | -1 | GFP quench dose=>68
CCOC(=O)C1CCC/C1=N\NC(=O)CN(c1cc(OC)ccc1OC)S(=O)(=O)c1ccccc1 (centres undefined) | 13 | 5 | -10 | -1 | · | 0 | · | ·
O=C1C2CCCCN2C(=O)N1CCCN1CCN(c2cccc(C(F)(F)F)c2)CC1 (centres undefined) | · | · | · | 2 | · | · | · | ·
CC(C)N=c1scc(-c2cccs2)n1/N=C/c1ccc(O)c(O)c1O | -20 | 31 | 12 | 14* | 1 | 88* | 12* | 2
Cc1nn(CC(=O)NCc2cccc(F)c2)c(=O)c2cccn12 | -10 | -7 | 10 | 8.6* | · | 1 | -4 | -5
NS(=O)(=O)c1ccc(N2C(=O)C(=O)/C(=C(/O)c3ccccc3)C2c2ccc(Cl)cc2)cc1 (centres undefined) | -3 | -9 | 20 | 3 | -1 | · | · | ·
CSc1nc2sc3c(c2c(=O)[nH]1)CCC3 | 4 | 18 | 3 | 5.8* | 9 | · | -3 | -1
COc1ccc(-c2oc3ncnc(NCCN4CCOCC4)c3c2-c2ccc(OC)cc2)cc1 | 35 | 7 | 21 | -3 | -7 | -8 | · | ·
CNc1nc(OC)nc(N(C#N)CN2C(=O)c3ccccc3S2(=O)=O)n1 | 1 | 20 | -6 | 19* | -9 | 3 | 1 | 0
CN(C(=O)c1ccc(NC(=O)Cc2cccc(NC(=O)C3CCN(C(=O)C4CCCCC4)CC3)c2)cc1)C1CC1 | · | · | · | 14* | · | · | 26* | -1 | GFP quench dose=>67

Screens: PubChem BioAssay, several laboratories
